# From PMC12461606 (RSC Chemical Biology, 2025)
# Tests used:
# A. thaliana = test: Herbicidal activity assay on soil-grown A. thaliana; type: in vivo, Arabidopsis thaliana; conditions: for pre-emergent inhibition: pre-emergence treatment; for pre-emergent inhibition / post-emergent inhibition: assessed on day 16; for post-emergent inhibition: treatments three and six days after germination
# How it was run: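 Test compounds were applied to A. thaliana across 125 μM–2 mM, either pre-emergence or post-emergence.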
# [1] = HPLC determination of dicamba formation in water; type: physicochemical; conditions: for % Dicamba: integration of dicamba as percentage of all peaks at 220 nm
# [2] = tested on: transgenic line of A. thaliana, modified with a synthetic dicamba monooxygenase from Stenotrophomonas maltophilia; test: Dicamba tolerance trait test, dicamba-tolerant transgenic line; type: in vivo, Arabidopsis thaliana; conditions: sprayed at 500 μM, DMOc line
# How it was run: (§1)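 Wild-type plants or a homozygous dicamba-tolerant transgenic line (DMOc) were sprayed with test compound or the parent acid at 500 μM.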
# [3] = tested on: Wild type A. thaliana (WT); test: Dicamba tolerance trait test, wild type plants; type: in vivo, Arabidopsis thaliana; conditions: sprayed at 500 μM
# How it was run: as §1
Compound,"relative post-emergent herbicidal efficacy among conjugates (A. thaliana; post-emergence, comparison between carbohydrate conjugates (Fig. 5))",% Dicamba ([1]; 1 day) [%],% Dicamba ([1]; 7 days) [%],% Dicamba ([1]; 28 days) [%],relative stability to hydrolysis among glucose isomers 1–5 ([1]; HPLC),growth effect on dicamba-tolerant transgenic line [2],growth effect on wild-type [3],pre-emergent inhibition (A. thaliana; 125 μM),post-emergent inhibition (A. thaliana; 125 μM),post-emergent inhibition (A. thaliana; 500 μM),pre-emergent inhibition (A. thaliana; 1 mM)
6-O-dicamba-D-glucose [Compound 2],most active,0.1,0.1,0.5,most stable,no growth symptoms,herbicidal,,,,
"COc1c(Cl)ccc(Cl)c1C(=O)O [Dicamba, 3,6-dichloro-2-methoxybenzoic acid]",,,,,,no growth symptoms,herbicidal,weak,moderate,strong,strong
